According to PubChem BioAssay:
Unmarked numbers belong to inactive results. Records with an inconclusive call do not appear. Calls of active or inactive are those of the source.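 How the source made its calls, unless noted: active means cell viability at or below a set limit in both duplicate runs, the limit being the all-compound median minus 4 SD (cut at about 23% in these data, passing the limit was not always enough); inconclusive means no clear call, values can overlap the other calls; inactive means the rest.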

Tests used:
[1] = OD615 S. cerevisiae growth inhibition, permissive medium, pilot counter-assay, permissive growth control for S. cerevisiae lifespan shortening project (AID 705;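 active means growth inhibition above 25% in both replicates, a cutoff set 3 SD above the mean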); settings: OD615, 24 h, at 10 µM, hits give high values
Summary of the method: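 Test system: Saccharomyces cerevisiae strain carrying genetically modified DeaD replicative-lifespan system; buffer or medium: SC raffinose/galactose permissive medium; dosing: one dose 10 µM, DMSO 0.25% final; times: 24 h exposure, 30 °C; measured by: OD at 615 nm; read-out basis: growth inhibition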

[2] = Restrictive medium S. cerevisiae growth inhibition, OD615, pilot screen of yeast lifespan reduction project, restrictive growth control (AID 706;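 active means growth inhibition above a set limit, 3 SD over mean compound inhibition, in both replicates, cut at about 43% in these data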;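 further: modified DeaD lifespan yeast strain shifted to restrictive glucose medium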); settings: OD615, 48 h, at 10 µM, hits give high values
Summary of the method: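 material = engineered S. cerevisiae DeaD strain | buffer or medium = glucose-based CSMM-D restrictive medium | dosing = one concentration, 10 µM final, 0.25% DMSO | schedule = 4 h pre-growth plus 48 h compound exposure, 30 °C | detection = OD615 absorbance reading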

[3] = viability gain of MRP-1-high H69AR cells under doxorubicin, pilot screen, MRP-1 activator project, CellTiter-Glo, duplicate (AID 807;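 active means viability increase at or above a cutoff of the median across tested compounds plus 3 SD, cut at about 8.5% in these data, passing the limit was not always enough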;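 further: compound pretreatment 18-22 h then 72 h combined with doxorubicin; 0% = doxorubicin alone and 100% = vehicle without doxorubicin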); settings: H69AR viability with doxorubicin, CellTiter-Glo luminescence; at 10 µM; hits give high values
[4] = growth suppression of beta-catenin knockout HCT116, pilot screen, human colon tumor cells (AID 823); settings: CellTiter-Glo, 60 h, at 10 µM, hits give low values;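 further: 0% = wells killed by 20 µM Hyamine and 100% = untreated DMSO cell wells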
[5] = growth suppression of PTEN-deleted HCT116, pilot screen, cell-based, HCT116 clonal line, CellTiter-Glo (AID 824;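 active means viability at or below 27.92% in each of two runs, the all-compound median minus 4 SD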;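 further: 0% = 20 µM Hyamine control and 100% = vehicle cell control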); settings: 60 h, at 10 µM, hits give low values
[6] = inhibitors of the yeast RAM network, pilot screen, dse1pr::URA3 reporter, 5-FOA selection (AID 869;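 active means inhibition over a set limit, the all-compound mean plus 3 SD, in both replicate runs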;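 further: 0% = DMSO wells with no growth and 100% = 10 µM 1-NA-PP1 with full growth; RAM network block rescues cells from 5-FOA so hits raise OD615 growth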); settings: S. cerevisiae dse1pr::URA3 5-FOA growth, OD615, 2 d; at 10 µM; hits give high values; strain carries analog-sensitive mutant Cbk1 kinase
[7] = RAM signaling pathway blockade in yeast – S. cerevisiae, Pdr1DBD-CYC8 efflux-inhibited sensitized strain, primary screen (AID 1298;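 active means RAM network inhibition above 8.4% in each of two replicates, 3 SD over the compound average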;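 further: 0% = DMSO untreated cells without growth and 100% = 10 µM 1-NA-PP1 full growth; higher means more yeast growth rescued from 5-FOA killing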); settings: S. cerevisiae cbk1-as DSE1-URA3 strain, 5-FOA growth OD615, 2 d; at 50 µM; hits give high values

| SMILES | growth inhibition [1] [%] | growth inhibition [2] | viability increase [3] [%] | viability [4] [%] | viability [5] [%] | inhibition [6] [%] | RAM network inhibition [7] [%] |
| --- | --- | --- | --- | --- | --- | --- | --- |
| CC(C)CCOc1cccc(C2c3c(oc4ccccc4c3=O)C(=O)N2CCCN2CCOCC2)c1 (configuration not stated) | -3.75 | -23.9% | -4.89 | 87.9 | 84.2 | 0.82 | 6.7 |
| COc1ccc(C(=O)CCC(=O)O)cc1 | -6.25 | 0.095% | -0.14 | 98.1 | 96.7 | 2.16 | -2.03 |
| CCOC(=O)C1CCCN(C(=O)c2ccc(CNc3c(N4CCC(C)CC4)c(=O)c3=O)cc2)C1 (configuration not stated) | -16.1 | -24.3% | 0.29 | 102 | 98.9 | 2.57 | 4.84 |
| COc1ccc(CC(=O)Nc2cc(=O)n(C)c(=O)n2C)cc1 | -5.75 | -4.35% | 0.44 | 102 | 91 | 1.85 | -2.12 |
| O=C(Nc1c(C(=O)O)oc2ccc(Br)cc12)c1ccccc1 | -34 | 2.99% | -3.96 | 101 | 99.5 | 2.95 | -2.35 |
| CC(=O)c1cccc(NC(=O)Nc2cc3sccc3n2C)c1 | 10.3 | 10.1% | -3.17 | 98.2 | 95.9 | 0.69 | 5.08 |
| C=CCn1c(=O)c(C(=O)Nc2ccccc2OC)c(O)c2ccccc21 | 1.44 | -2.46% | -2.69 | 104 | 90.1 | 2.31 | 1.39 |
| O=C(NCCN1CCCC1)c1ccc(CS(=O)(=O)c2c(Cl)cccc2Cl)o1 | -6.75 | -20.8% | -0.97 | 106 | 102 | 1.5 | 2.61 |
| O=C(NCCCN1CCOCC1)c1ccco1 | -9.93 | -3.09% | -0.94 | 98.8 | 96.2 | 0.23 | 2.27 |
| O=C1C(C=NCCCN2CCOCC2)=C(O)c2ccccc21 | -1.9 | 10.5% | -4.78 | 98.6 | 90.2 | 0.71 | 5.89 |
| C1CCC2(CC1)C1=C(CCCC1)Nc1nnnn12 | -4.35 | 1.16% | -1.07 | 93.5 | 87.8 | 2.16 | 5.77 |
| CCCc1cc(=O)[nH]c(SCC(=O)NC2CCCCC2)n1 | 2.37 | 0.01% | -1.41 | 89.5 | 94.8 | 0.82 | 0.46 |
| CCCCCCn1c(SCCOC)nc2c1c(=O)[nH]c(=O)n2C | -2.79 | -3.65% | -0.71 | 90.2 | 85 | 1.88 | 9.09 |
| COC(=O)C(C)Sc1nnc(Cc2cc(=O)[nH]c(=O)[nH]2)n1-c1cc(C)ccc1C (configuration not stated) | -5.62 | 0.885% | -1.25 | 96 | 90.3 | 1.77 | 0.62 |
| Cc1ccc(-n2nnc3c(=O)n(CC(=O)OCc4ccccc4)cnc32)cc1 | -3.74 | -5.4% | -2.06 | 92.6 | 91.1 | 2.02 | 6.18 |
| CN1C(=O)CS(=O)c2ccc(C(=O)NCCC3=CCCCC3)cc21 (configuration not stated) | 0.135 | 0.3% | -2.35 | 81.3 | 85 | 0.265 | 2.98 |
| Cn1cccc1Cc1nnc(SCC(=O)NCc2ccccc2)n1-c1ccc(F)cc1 | -3.32 | 0.42% | -3.08 | 90.8 | 89.8 | 2.85 | 2.8 |
| CCOC(=O)C1C(C)N=C2SCC(=O)N2C1c1cccc(Br)c1 (configuration not stated) | 9.43 | 51.2% (active) | -0.84 | 86.4 | 93.2 | 0.36 | 3.99 |

| SMILES | growth inhibition [1] [%] | growth inhibition [2] | viability increase [3] [%] | viability [4] [%] | viability [5] [%] | inhibition [6] [%] | RAM network inhibition [7] [%] |
| --- | --- | --- | --- | --- | --- | --- | --- |
| CCOC(=O)Nc1ccc2c(c1)N(C(=O)N(C)C)c1ccccc1CC2 | -8.91 | -0.49% | -1.82 | 96.8 | 96 | -0.31 | 2.67 |
| CCCC(=O)NCCCc1nc2ccccc2n1C(C)C | -18.1 | -23.6% | 1.18 | 102 | 96.2 | 1.66 | 3.95 |
| CC1Cc2ccccc2N1C(=O)c1cnc2n(c1=O)CCS2 (configuration not stated) | -2.36 | -4.37% | -0.53 | 94.4 | 98.9 | -0.135 | 2.13 |
| Brc1ccc(-c2noc(CCc3ccccc3)n2)o1 | -9.63 | 2.66% | 1.58 | 102 | 96.9 | 3.12 | 0.73 |
| COc1ccc(OCCNS(=O)(=O)c2ccccc2)cc1 | -18.1 | -18.5% | 0.87 | 94.5 | 97.2 | 0.965 | 1.42 |
| Clc1cccc(Nc2ncnc3c2cnn3-c2ccccc2)c1 | -15.3 | -12.2% | -2.07 | 82.5 | 78.6 | 2.04 | 4.85 |
| O=C(CCCCC(=O)N1CCN(c2ccccc2)CC1)N1CCN(c2ccccc2)CC1 | -2.23 | 8.9% | 0.82 | 94.6 | 86 | 1.74 | -0.46 |
| CC(=O)Nc1nnc(SCC(=O)NCCOc2ccccc2)s1 | -0.45 | -7.88% | -0.85 | 98.9 | 96.7 | 0.52 | 4.66 |
| CCc1nnc(NC(=O)CSc2nnc(Cc3cccn3C)n2CCOC)s1 | -4.61 | 32.5% | -0.66 | 96.8 | 98.3 | 0.98 | 2.84 |
| CC(O)c1cccc(NC(=O)CCC(=O)O)c1 (configuration not stated) | 0.85 | -3.43% | -2.35 | 98.9 | 95.4 | 1.97 | -1.13 |
| COC(=O)c1oc2ccc(Br)cc2c1NC(=O)CCCN1C(=O)c2ccccc2C1=O | -10.3 | -14.3% | 0.98 | 97.7 | 98.5 | 2.69 | 7.77 |
| COc1cc(NC(=O)c2ccc(S(=O)(=O)N(C)C)cc2)cc(OC)c1OC | -4.25 | -12.5% | -2.66 | 92.9 | 94.3 | 0.985 | 3.48 |
| Cc1c(C(=O)O)oc2ccc(S(=O)(=O)N3CCCCC3C(=O)O)cc12 (configuration not stated) | 4.47 | -3.15% | -0.18 | 97.1 | 101 | 1.12 | 5.52 |
| COc1c(Cl)cc(-c2noc(C)c2C(=O)NC(C)C)cc1Cl | -17.1 | -15.9% | 0.34 | 98.1 | 96.4 | 1.33 | 2.37 |
| O=C(CSc1ncnc2c1oc1ccccc12)Nc1cccc(C(F)(F)F)c1 | -12.2 | -15.6% | 1.15 | 86.3 | 84 | 3.52 | 7.32 |
| CC1CCc2nc3ccc(S(=O)(=O)N4CCC(C(=O)NC5CCCC5)CC4)cc3c(C(=O)O)c2C1 (configuration not stated) | -0.78 | 10.5% | -2.1 | 94.8 | 95.4 | 1.08 | 3.59 |
| Cc1oc(-c2cccc(Cl)c2)nc1CN1CCC(C(=O)NCCCN2CCCC2=O)CC1 | -1.65 | -10.2% | -3.95 | 85.8 | 93.5 | 0.59 | 2.35 |
| CC(=O)Nn1cc2c(c1-c1ccccc1)c(=O)n(C)c(=O)n2C | -10 | -3.13% | 1.16 | 93 | 87.2 | 1.5 | 3.01 |
